Assay results reported in publication PMC9076386 (RSC Advances, 2019).

Columns and labels:
Format in all cases: cell-based
HeLa cells = experiment: MTT cytotoxicity assay, HeLa; details: Homo sapiens, read-out: IC50 Hela
How it was run: (§1)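 Human lines were grown in RPMI 1640 with 10% FBS at 37 °C and 5% CO2; MCF-7 medium also had glutamine, HEPES and pyruvate. Log-phase cells were seeded, preincubated for 24 h, then treated for 72 h with DMSO-dissolved test compound at 0, 1.25, 2.5, 5, 10 or 20 μM. MTT (5 mg mL−1 stock) was added for 4 h, formazan was dissolved in DMSO and OD was read at 550 nm.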

HepG2 cells = experiment: MTT cytotoxicity assay, HepG2; details: Homo sapiens, HepG2, read-out: IC50 HepG2
How it was run: as §1

SKOV3 cells = experiment: MTT cytotoxicity assay, SKOV3; details: Homo sapiens, SK-OV-3, read-out: IC50 SKOV3
How it was run: as §1

Work on `CC(=O)O[C@H]1C(=O)[C@@]2(C)[C@H]([C@H](OC(=O)c3ccccc3)[C@]3(O)C[C@H](OC(=O)[C@H](O)[C@@H](NC(=O)c4ccccc4)c4ccccc4)C(C)=C1C3(C)C)[C@]1(OC(C)=O)CO[C@@H]1C[C@@H]2O` [Paclitaxel] yielded an IC50 (HeLa cells) of 3 nM, an IC50 (HepG2 cells) of 1.5 nM and an IC50 (SKOV3 cells) of 3.8 nM.
